Reference: ChEMBL document CHEMBL1127495, “A recombinant human stromelysin catalytic domain identifying tryptophan derivatives as human stromelysin inhibitors” (J Med Chem, 1994)

Columns and labels:
[1] = molecular target: T1, Stromelysin-1 (Homo sapiens, UniProt P08254); assay: In vitro inhibition of recombinant stromelysin catalytic domain.
[2] = molecular target: T1, Stromelysin-1; assay: (§1) Inhibition of recombinant stromelysin catalytic domain (SCD)
[3] = molecular target: T1, Stromelysin-1; assay: as §1; remark: listed apart in the source
Procedure, shortened: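 E. coli-expressed human stromelysin catalytic domain (Phe-100 to Pro-273), expressed without propeptide so needing no activation, at 100 nM (10 nM for the hydroxamate peptide). A405 read over 3 min at room temperature.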

[4] = molecular target: T1, Stromelysin-1; assay: Inhibition of full length stromelysin isolated from cultured human cells (FLS)
[5] = molecular target: T1, Stromelysin-1; assay: Inhibition of full length stromelysin isolated from cultured human cells (FLS).

T1 sequence (P08254 whole entry, the tested form may be a part): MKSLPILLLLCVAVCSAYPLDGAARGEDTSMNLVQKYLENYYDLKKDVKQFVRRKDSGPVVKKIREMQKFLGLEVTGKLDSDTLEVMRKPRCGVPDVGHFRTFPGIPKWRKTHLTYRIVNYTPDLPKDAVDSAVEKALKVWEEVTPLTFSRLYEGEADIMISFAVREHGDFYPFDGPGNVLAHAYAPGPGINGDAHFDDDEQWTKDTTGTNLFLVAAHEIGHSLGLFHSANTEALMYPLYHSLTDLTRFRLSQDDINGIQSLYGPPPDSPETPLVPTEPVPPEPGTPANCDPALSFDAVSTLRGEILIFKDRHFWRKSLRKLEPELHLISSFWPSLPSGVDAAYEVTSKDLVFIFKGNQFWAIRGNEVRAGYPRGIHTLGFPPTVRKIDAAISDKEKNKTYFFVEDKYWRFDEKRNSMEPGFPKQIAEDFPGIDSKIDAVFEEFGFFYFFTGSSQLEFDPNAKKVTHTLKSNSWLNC

SMILES	IC50 [1]	Ki [2]	further results
CC(=O)N[C@@H](Cc1ccc(O)cc1)C(=O)O [ACETYL TYROSINE]	> 500 µM	–	–
CC(C)(C)OC(=O)N[C@@H](Cc1c[nH]c2ccccc12)C(=O)O	10 µM	8 µM	–
CC(=O)N[C@H](Cc1ccc(O)cc1)C(=O)O	> 500 µM	–	–
CC(=O)N[C@@H](Cc1c[nH]c2ccccc12)C(=O)O [ACETYLTRYPTOPHAN]	–	–	IC50 [3]: < 500 µM
CC(C)(C)OC(=O)N[C@@H](Cc1ccc(O)cc1)C(=O)O	–	–	IC50 [3]: < 500 µM
Cc1cc(C)c(S(=O)(=O)n2cc(C[C@H](NC(=O)OC(C)(C)C)C(=O)O)c3ccccc32)c(C)c1	63 µM	52 µM	–
N[C@H](Cc1c[nH]c2ccccc12)C(=O)O [D-TRYPTOPHAN]	> 500 µM	–	–
CC(C)(C)OC(=O)N[C@@H](Cc1c[nH]c2ccccc12)C(=O)ON1C(=O)CCC1=O	102 µM	84 µM	–
CC(C)(C)OC(=O)N[C@@H](Cc1cn(C=O)c2ccccc12)C(=O)O	34 µM	28 µM	–
O=C(N[C@H](Cc1c[nH]c2ccccc12)C(=O)O)OCC1c2ccccc2-c2ccccc21	–	–	IC50 [3]: < 500 µM
NC(=O)[C@H](Cc1ccc(O)cc1)NC(=O)OCc1ccccc1	> 500 µM	–	–
O=C(N[C@@H](Cc1c[nH]c2ccccc12)C(=O)O)OCC1c2ccccc2-c2ccccc21	500 µM	–	–
O=C(N[C@@H](Cc1ccccc1)C(=O)O)OCc1ccccc1	40 µM	33 µM	Ki [4]: 83 µM; IC50 [5]: 99 µM
N[C@@H](Cc1c[nH]c2ccccc12)C(=O)O [TRYPTOPHAN]	> 500 µM	–	–
O=C(N[C@@H](Cc1ccc(O)cc1)C(=O)O)OCc1ccccc1	24 µM	20 µM	Ki [4]: 18 µM; IC50 [5]: 22 µM
CC(C)(C)OC(=O)N[C@H](Cc1ccc(O)cc1)C(=O)O	> 500 µM	–	–
O=C(/C=C/c1ccco1)N[C@@H](Cc1c[nH]c2ccccc12)C(=O)O	145 µM	120 µM	–
O=C(N[C@H](Cc1ccccc1)C(=O)O)OCc1ccccc1	> 500 µM	–	IC50 [5]: > 500 µM
CC(C)(C)OC(=O)N[C@H](Cc1c[nH]c2ccccc12)C(=O)O	–	–	IC50 [3]: < 500 µM
O=C(N[C@H](Cc1ccc(O)cc1)C(=O)O)OCc1ccccc1	432 µM	356 µM	Ki [4]: 377 µM; IC50 [5]: 450 µM
O=C(N[C@@H](Cc1c[nH]c2ccccc12)C(=O)O)c1ccccc1	–	–	IC50 [3]: < 500 µM
O=C(N[C@@H](Cc1c[nH]c2ccccc12)C(=O)ON1C(=O)CCC1=O)OCc1ccccc1	13 µM	11 µM	–
NNC(=O)[C@H](Cc1ccc(O)cc1)NC(=O)OCc1ccccc1	> 500 µM	–	–
CC(=O)N[C@H](Cc1c[nH]c2ccccc12)C(=O)O	–	–	IC50 [3]: < 500 µM
NC(=O)[C@H](Cc1c[nH]c2ccccc12)NC(=O)OCc1ccccc1	–	–	IC50 [3]: < 500 µM
